Data taken from article PMC6426446 (Bioorganic & medicinal chemistry, 2010).
“Also recorded” adds a separate entry of the source.

What was measured:
[1] = test system: CRL-2365 (brain glioblastoma); assay: MTT assay CRL-2365; format: cell-based; conditions: Homo sapiens, read-out: IC50 MTT assay CRL-2365
Outline: (§1)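 Standard MTT growth-inhibition assay with DMSO as vehicle. CRL-2365 and CRL-2366 were kept in DMEM; MCF-7, A549 and mouse 3LL in RPMI-1640. Both media carried 10% fetal bovine serum, penicillin G (100 U/mL) and streptomycin (100 μg/mL). MCF-10A breast cells were grown in Mammary Epithelial Growth Medium.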

[2] = test system: CRL-2366 (DNA repair deficient brain glioblastoma); assay: MTT assay CRL-2366; format: cell-based; conditions: Homo sapiens, read-out: IC50 MTT assay CRL-2366
Outline: as §1

[3] = test system: cultured human and mouse cell lines; assay: MTT assay, all tested cell lines; format: cell-based
Outline: as §1

[4] = molecular target: NADH-ubiquinone oxidoreductase (mitochondrial complex I) (Bos taurus, UniProt P03887+P17694+P42026); assay: NADH-ubiquinone; format: biochemical, bovine; conditions: compared with 12
Chain of NADH-ubiquinone oxidoreductase (mitochondrial complex I) (P03887 whole entry): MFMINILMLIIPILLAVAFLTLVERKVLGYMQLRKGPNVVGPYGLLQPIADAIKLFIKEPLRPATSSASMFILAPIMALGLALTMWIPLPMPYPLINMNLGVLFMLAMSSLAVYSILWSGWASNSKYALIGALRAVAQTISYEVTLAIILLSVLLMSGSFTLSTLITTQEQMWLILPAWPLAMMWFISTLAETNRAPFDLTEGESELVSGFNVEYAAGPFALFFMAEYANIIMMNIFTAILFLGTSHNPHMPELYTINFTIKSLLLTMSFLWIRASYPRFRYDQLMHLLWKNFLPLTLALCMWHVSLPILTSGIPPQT
Chain of NADH-ubiquinone oxidoreductase (mitochondrial complex I) (P42026 38-216): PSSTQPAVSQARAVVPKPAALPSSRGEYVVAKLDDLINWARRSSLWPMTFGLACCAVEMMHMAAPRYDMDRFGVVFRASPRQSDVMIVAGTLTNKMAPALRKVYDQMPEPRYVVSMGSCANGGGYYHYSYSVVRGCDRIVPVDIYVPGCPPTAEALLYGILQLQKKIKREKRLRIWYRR
Chain of NADH-ubiquinone oxidoreductase (mitochondrial complex I) (P17694 34-463): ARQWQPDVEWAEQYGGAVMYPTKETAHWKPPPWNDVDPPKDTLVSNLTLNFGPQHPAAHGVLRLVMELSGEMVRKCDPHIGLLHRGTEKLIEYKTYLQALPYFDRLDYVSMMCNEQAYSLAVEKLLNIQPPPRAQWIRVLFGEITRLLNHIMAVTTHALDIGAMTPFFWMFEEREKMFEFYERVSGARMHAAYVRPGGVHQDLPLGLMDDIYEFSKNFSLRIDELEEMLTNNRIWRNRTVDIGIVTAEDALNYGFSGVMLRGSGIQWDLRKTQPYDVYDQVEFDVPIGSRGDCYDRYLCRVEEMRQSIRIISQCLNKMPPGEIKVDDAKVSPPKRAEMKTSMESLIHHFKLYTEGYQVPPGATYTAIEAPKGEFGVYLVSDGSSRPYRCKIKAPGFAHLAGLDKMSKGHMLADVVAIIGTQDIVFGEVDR

[5] = Stability of purified compound; format: physicochemical
[6] = test system: MCF-7 human breast carcinoma cells; assay: Lactate assay; format: cell-based; conditions: MCF-7 cells, 3 h, varying concentrations
Outline: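 MCF-7 cells seeded at 2 × 10^5 per well and grown 24 h (about 50% confluence). Wells rinsed with pre-warmed Krebs-Ringer buffer, then exposed for 3 h to test compound in buffer against buffer-only controls. Supernatant lactate measured as absorbance change at 363 nm and converted using extinction coefficient 9.1 mM−1 cm−1. Three determinations per point; experiments repeated at least three times.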

NADH fumarate reductase = conditions: cited from earlier work
[7] = molecular target: NADH oxidase (complexes I, III and IV) (Bos taurus, UniProt P03887+P17694+P42026); assay: NADH oxidase activity in bovine heart submitochondrial particles; format: biochemical; conditions: bovine heart SMP
Chain of NADH oxidase (complexes I, III and IV) (P03887 whole entry): as the sequence (P03887 whole entry) above
Chain of NADH oxidase (complexes I, III and IV) (P42026 38-216): as the sequence (P42026 38-216) above
Chain of NADH oxidase (complexes I, III and IV) (P17694 34-463): as the sequence (P17694 34-463) above

Compound | IC50 [1] [µM] | IC50 [2] [µM] | Stimulation of lactate production (in words) [6] | other results
CCCCCCCCC(C)(O)CCc1oc(=O)c(C)c(O)c1C (racemic) [Compound 12, (rac)-6-[3-Hydroxy-3-methylundecyl]-3,5-dimethyl-4-hydroxypyran-2-one] | > 31 | > 31 |  | 
CCCCCCCCC(C)(O)CCc1oc(C)c(C)c(=O)c1C (racemic) [Compound 18, (rac)-2-[3-Hydroxy-3-methylundecyl]-3,5,6-trimethyl-4H-pyran-4-one] |  |  |  | Cytotoxicity (in words) [3]: no cytotoxicity
CCCCCCCCC(C)(O)CCc1[nH]c(=O)c(C)c(O)c1C (racemic) [Compound 21, (rac)-6-[3-Hydroxy-3-methylundecyl]-3,5-dimethyl-4-hydroxypyridin-2-one] |  |  |  | Potency relative to 12 as inhibitor of NADH-ubiquinone oxidoreductase [4]: more than 10 fold; Stability after purification by preparative thin layer chromatography [5]: rather unstable
CCCCCCCCCC(O)Cc1oc(OC)c(C)c(=O)c1C (stereo not shown) [Compound 1, 2-(2-Hydroxyundecyl)-6-methoxy-3,5-dimethyl-4H-pyran-4-one] |  |  | strongly stimulated | Inhibitory activity toward NADH fumarate reductase (in words) (NADH fumarate reductase): strong inhibitory activity
CCCCCCCC[C@@](C)(O)CCc1oc(=O)c(C)c(O)c1C [Compound 13, (R)-6-[3-Hydroxy-3-methylundecyl]-3,5-dimethyl-4-hydroxypyran-2-one] | > 31 | > 31 |  | 
CCCCCCCC[C@](C)(O)CCc1oc(=O)c(C)c(O)c1C [Compound 14, (S)-6-[3-Hydroxy-3-methylundecyl]-3,5-dimethyl-4-hydroxypyran-2-one] | > 31 | > 31 | weakly stimulated | 
CCCCCCCC[C@](C)(O)CCc1oc(OC)c(C)c(=O)c1C [Compound 17, (S)-2-[3-Hydroxy-3-methylundecyl]-6-methoxy-3,5-dimethyl-4H-pyran-4-one] |  |  | strongly stimulated | 
CCCCC(O)Cc1oc(OC)c(C)c(=O)c1C (stereo not shown) [Compound 22, 2-(2-Hydroxyhexyl)-6-methoxy-3,5-dimethyl-4H-pyran-4-one] |  |  | weakly stimulated | Inhibition of mitochondrial respiratory chain function (in words) [7]: did not inhibit; also recorded: no inhibitory activity
COc1oc(CC(O)CCCCCOc2ccc(-c3ccccc3)cc2)c(C)c(=O)c1C (stereo not shown) [Compound 30, 2-[2-Hydroxy-7-(4-phenyl)phenoxyheptyl]-6-methoxy-3,5-dimethyl-4H-pyran-4-one] |  |  | strongly stimulated | 
